Measured values reported in ChEMBL document CHEMBL1155879, “Identification and validation of human DNA ligase inhibitors using computer-aided drug design” (J Med Chem, 2008).
pIC50, pKi: −log10 of the molar value. The source made the active and inactive calls. The calls are words filed in the database; no cut-off is given here.

Columns and labels:
[1] = Growth inhibition of human MCF10A cells at 50 uM by MTT assay relative to control; type: cell-based; details: MCF-10A
[2] = Partition coefficient, log P of the compound; type: physicochemical; details: octanol/water
[3] = target: T1, DNA ligase 1 (Homo sapiens, UniProt P18858); assay: Inhibition of human recombinant DNA ligase 1 in presence of 0.1% Triton X-100 by fluorescence energy transfer-based DNA joining assay relative to control
[4] = system: HCT-116; assay: Growth inhibition of human HCT116 cells at 50 uM by MTT assay relative to control; type: functional, cell-based
[5] = target: T1, DNA ligase 1; assay: Inhibition of human recombinant DNA ligase 1 by radioactive gel-based ligation assay
How it was run: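 A 25-mer and a 5′-[32P]-labeled 18-mer were annealed to a complementary 44-mer to give a centrally nicked duplex. Labeled substrate (0.5 pmol) and hLigI (0.02 pmol) in ligation buffer were incubated with varying inhibitor concentrations for 30 min at 25 °C. Products were resolved on gels, and IC50 was derived from the concentration-dependence.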

[6] = target: T1, DNA ligase 1; assay: Inhibition of human recombinant DNA ligase 1 at 100 uM by fluorescence energy transfer-based DNA joining assay relative to control
How it was run: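 Fluorescence energy transfer joining of a nicked DNA substrate (10 pmol) by purified recombinant hLigI (0.25 pmol), run in duplicate with or without 100 µM candidate inhibitor.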

[7] = system: DNA; assay: Inhibition of ethidium bromide binding to DNA at 100 uM
[8] = target: T1, DNA ligase 1; assay: Inhibition of human recombinant DNA ligase 1 using nicked DNA substrate by kinetic assay
How it was run: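 Initial ligation rates were measured with hLigI (0.05 pmol) and fluorescent nicked DNA substrate (0.5–100 pmol) at various inhibitor concentrations. Ki came from Lineweaver–Burk double-reciprocal plots and curve fitting.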

T1 sequence (P18858 whole entry): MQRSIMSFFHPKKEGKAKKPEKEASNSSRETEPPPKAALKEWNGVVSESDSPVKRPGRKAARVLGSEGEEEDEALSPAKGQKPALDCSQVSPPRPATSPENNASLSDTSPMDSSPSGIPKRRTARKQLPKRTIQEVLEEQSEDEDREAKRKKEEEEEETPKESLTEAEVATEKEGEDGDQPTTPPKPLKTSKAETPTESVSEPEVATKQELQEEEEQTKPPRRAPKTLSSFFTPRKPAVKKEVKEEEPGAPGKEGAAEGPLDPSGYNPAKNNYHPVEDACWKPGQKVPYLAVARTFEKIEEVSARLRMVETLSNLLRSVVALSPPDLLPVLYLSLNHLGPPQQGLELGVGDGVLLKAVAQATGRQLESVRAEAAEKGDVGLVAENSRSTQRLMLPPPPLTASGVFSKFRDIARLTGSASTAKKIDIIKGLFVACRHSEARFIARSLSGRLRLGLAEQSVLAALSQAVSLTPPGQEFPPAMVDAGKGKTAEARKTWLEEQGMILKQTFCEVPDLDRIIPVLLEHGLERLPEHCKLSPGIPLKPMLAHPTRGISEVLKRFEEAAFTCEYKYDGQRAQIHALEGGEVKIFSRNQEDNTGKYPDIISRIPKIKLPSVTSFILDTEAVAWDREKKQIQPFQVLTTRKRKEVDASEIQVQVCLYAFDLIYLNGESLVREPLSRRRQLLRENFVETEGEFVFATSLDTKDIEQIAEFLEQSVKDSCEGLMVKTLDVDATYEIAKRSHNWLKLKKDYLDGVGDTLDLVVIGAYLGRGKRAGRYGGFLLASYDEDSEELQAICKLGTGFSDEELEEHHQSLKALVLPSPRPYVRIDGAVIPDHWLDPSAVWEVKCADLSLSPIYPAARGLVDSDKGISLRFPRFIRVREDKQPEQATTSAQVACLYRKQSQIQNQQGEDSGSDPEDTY

Row | SMILES | logP [2] | inhibition ([3]; concentration not given here) | pIC50 [5] | inhibition [6] | Activity [3] | Activity [7] | pKi [8] | growth inhibition [1] | growth inhibition [4]
1 | Cc1oc(C(=O)O)cc1CSCc1cc(C(=O)O)c(C)o1 | 1.87 |  | 6.22 | 91% | Active |  |  |  | 
2 | O=c1[nH]ncc(N/N=C\c2ccc(O)c([N+](=O)[O-])c2)c1Cl | 4.84 |  | 4.92 | 59.8% |  | inactive |  | 70% | 40%
3 | O=C(c1ccc(O)cc1)c1ccccc1O | 3.04 |  | 4.60 | 50.7% | Active |  |  |  | 
4 | Cc1c(Br)cc(NCC(=O)N/N=C\c2cc([N+](=O)[O-])ccc2O)cc1Br | 4.91 |  | 5.10 | 78.3% |  | inactive |  | 70% | 70%
5 | O=C(O)CSc1cc(Cl)c2nonc2c1[N+](=O)[O-] | 2.15 |  | 4.89 | 60.6% | Active |  |  | 40% | 
6 | CSc1ccc(C(=O)O)s1 | 1.92 |  | 5.00 | 60.5% | Active |  |  |  | 

Second part, led by results:

Row | logP [2] | inhibition ([3]; concentration not given here) | pIC50 [5] | inhibition [6] | Activity [3] | Activity [7] | pKi [8] | SMILES | growth inhibition [1] | growth inhibition [4]
7 | 1.78 | 39% | 4.60 | 52.5% |  |  |  | COc1ccc(-c2cnc3c(O)nc(O)nc3n2)cc1 | 70% | 40%
8 | 1.42 |  | 5.10 | 53.4% | Active |  |  | NS(=O)(=O)c1ccc(CCNC(=O)CCS(=O)(=O)c2ccc(Br)cc2)cc1 |  | 
9 | 0.24 |  | 5.40 | 59.3% | Active |  | 5.40 | O=C1Nc2c(C(=O)O)cccc2C1=O |  | 
